Screening data deposited in PubChem BioAssay by several laboratories.
This is a sample that favours compounds with a hit; in the whole collection about 4.9% have one here.
STAT3 activator = activators of IL-6 induced STAT3 signaling. U3A cells, IL-6 STAT3-luciferase reporter, luminescence; 100% = signal with IL-6 EC80 alone. activation (% of control), % at 5.6 µM. actives 0.91% (n = 190,000). AID 871;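 active means activation above the screen-wide mean of compound activation plus 3 SD, cut at about 130% in these data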;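 further: 0% = background luminescence of wells with medium and substrate only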
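Material: STAT3-luciferase reporter U3A cells. Controls: IL-6-treated wells, 100% activation. Read-out: % activation versus median of IL-6-stimulated wells. Probe or stimulus: IL-6 stimulus at 33 ng/mL final. Timing: compound 1 h, then IL-6 6 h at 37 °C. Signal: reporter luminescence signal.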
STAT1 blocker = reduces IFN-gamma driven STAT1 reporter signal; AID 920; NIH 3T3 STAT1-luciferase reporter, luminescence; actives 0.35% (n = 200,000); inhibition, % at 5.5 µM;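 active means inhibition above a set limit, the mean inhibition across all tested compounds plus 3 SD, cut at about 34% in these data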;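 further: 0% = IFN-gamma with DMSO and 100% = IFN-gamma with 300 µM nifuroxazide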
APP 5'UTR act = APP 5'UTR luciferase reporter activation; SH-SY5Y APP 5'UTR luciferase reporter, luminescence; zero percent = DMSO vehicle wells; activation, % at 2 µM; actives 1% (n = 190,000);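 active means activation above a set limit, based on mean plus 3 SD of controls, cut at about 140% in these data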
NF-kB neuron act = NF-kB expression increase, human neuronal cells; actives 1.6% (n = 190,000); AID 1239; fold change at 12.5 µM; NF-kB reporter expression; active compounds read high; in the data active means fold change above about 3.3
STAT3 inh = inhibitors of IL-6 induced STAT3 signaling. U3A cells, IL-6 STAT3-luciferase reporter, luminescence; host cell line lacks STAT1. inhibition, % at 5.5 µM. actives 0.89% (n = 190,000);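 active means inhibition above the mean inhibition across all screened compounds plus 3 SD, cut at about 44% in these data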;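 further: 0% = DMSO only wells and 100% = 100 µM nifuroxazide control wells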
STAT1 act = increases IFN-gamma driven STAT1 reporter signal. NIH 3T3 STAT1-luciferase reporter, luminescence; 100% = IFN-gamma alone, no compound. activation (% of control), % at 5.5 µM. actives 2.6% (n = 200,000). AID 932;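 active means activation above the screen-wide mean activation plus 3 SD, cut at about 130% in these data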;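 further: raw ratio to IFN-gamma control signal so 100% means no change and 0% no light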
STAT1 activ conf = confirmation of STAT1 signaling activators; NIH 3T3 STAT1-luciferase reporter, IFN-gamma potentiation, luminescence; 100% = IFN-gamma EC80 alone, no compound; actives 97% (n = 1,200); activation (% of control), % at 5.7 µM; shares compounds with STAT1 act; AID 1262;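 active means activation above a set limit carried over from the earlier primary STAT1 screen, cut at about 140% in these data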;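 further: simple ratio to median IFN-gamma plus DMSO wells so 0% means no light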
NFkB act STAT1ct = counter-screen for STAT1 activators: NF-kappaB activation. shares compounds with STAT1 act. HEK293T NF-kB luciferase reporter, TNF-alpha stimulated, luminescence; 100% = TNF-alpha with vehicle only. activation (% of control), % at 5.7 µM. actives 43% (n = 1,200);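 active means activation above the mean of solvent-only control wells plus 3 SD, set per campaign, cut at about 130% in these data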;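 further: TNF-alpha given at a submaximal dose yielding about 80% of full reporter signal; values are well signal over median control so 100% means no change and 0% no light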
STAT3 act STAT1c = activates human STAT3, counter-screen to STAT1 activators. shares compounds with STAT1 act. U3A cells STAT3-luciferase reporter, IL-6, luminescence; cells lack STAT1; 100 = IL-6 alone, no compound effect. activation (% of control), % at 5.7 µM. actives 46% (n = 1,200). AID 1316;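 active means activation above the solvent-only control well mean plus 3 SD, set per plate batch, cut at about 110% in these data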;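 further: 0% = no luminescence and 100% = median IL-6 plus DMSO wells; higher means more STAT3 reporter activation so hits are non-selective activators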
The depositor's hits bear a star; / = not tested or not shown.

SMILES	STAT3 activator	STAT1 blocker	APP 5'UTR act	NF-kB neuron act	STAT3 inh	STAT1 act	STAT1 activ conf	NFkB act STAT1ct	STAT3 act STAT1c
O=C(N/N=C\c1cccc(Cl)c1)c1n[nH]c2c1CCCC2	95	-79	156*	1.6	9	170*	212*	117	101
Brc1ccc(Cn2c(-c3ccc(Br)o3)nc3ccccc32)o1	101	-11	29	1.2	3	110	/	/	/
CC(C)(C)C(C(=O)O)N1CCS(=O)(=O)CC1 (centres undefined)	96	-1	15	0.98	9	101	/	/	/
CN(C)C=Nc1ccc2nn(-c3ccccc3)nc2c1	86	-71	79	5.6*	19	165*	186*	134*	109
Brc1ccc(NC2=Nc3ccccc3CC2)cc1	79	-63	99	4.7*	28	158*	187*	141*	101
COC(=O)c1cn[nH]c1NC(=S)Nc1ccccc1C	106	-56	-2	1.7	-2	151*	169*	129	117*
CSc1ccc(-c2nnn(Cc3ccc(Br)cc3)n2)cc1	95	-6	-4	1.6	10	105	/	/	/
O=C(NC1CC(=O)c2sccc21)c1cccc(C(F)(F)F)c1 (centres undefined)	101	-5	-7	1.1	4	102	/	/	/
C=CCNc1nc(-c2cc3ccccc3o2)cs1	80	-94	210*	7.5*	20	185*	226*	86	85
COC(=O)c1ccc(NC(=O)CSc2nnc(CNc3ccc(F)cc3)n2C)cc1	100	-8	27	1.1	4	108	/	/	/
CC(C)CNC(=O)c1cccc(NC(=O)COc2cccc([N+](=O)[O-])c2)c1	92	7	-11	0.74	19	93	/	/	/
O=C(Nc1ccccc1Cl)c1cnccn1	82	8	-7	1.1	27	94	/	/	/
Cc1cccc(C2c3[nH]c4ccccc4c3CCN2C(=O)c2cc3c([nH]c2=O)CCCC3)n1 (centres undefined)	127	13	-5	0.65	-25	87	/	/	/
C/C(=N\NC(=O)c1cccs1)C(C)(C)C	107	-67	89	1.9	-6	158*	117	110	113*
CC(C)=CC(=O)Nc1nc2ccc([N+](=O)[O-])cc2s1	100	-91	36	2.2	7	181*	180*	126	107
COC(=O)c1ccc(CC(=O)c2nc3ccccc3s2)cc1	106	-3	52	1.2	-1	102	/	/	/
Cc1nn(-c2ccccc2)c(Cl)c1/C=N/Nc1nnc(C)c(=O)[nH]1	102	1	13	1.8	0	98	/	/	/
CC(C)NC(=O)NC(=O)COc1ccc(Br)cc1Br	83	-88	203*	5.1*	20	179*	235*	123	101
Cc1cccc2nc(COc3ccc(-c4ccccc4)cc3)cn12	88	-70	39	2.3	20	163*	168*	110	115*
O=C(c1ccc(F)cc1)c1cnc(Nc2ccccc2)s1	109	-58	126	2.4	-9	153*	203*	135*	124*
CC(OC(=O)CCc1nc2ccccc2c(=O)[nH]1)C(=O)NC1CCCC1 (centres undefined)	98	15	5	1.2	-2	86	/	/	/
O=C(c1cc2ccccc2oc1=O)N1CCN(Cc2ccc3c(c2)OCO3)CC1	96	-3	12	1.6	11	103	/	/	/
Cc1nc([N+](=O)[O-])cn1Cc1cccc([N+](=O)[O-])c1	102	-7	-23	0.95	1	105	/	/	/
CCN(C(=O)c1ccc(C)c(Br)c1)c1ccccc1	106	5	-8	1.2	3	96	/	/	/
O=[N+]([O-])c1ccc(F)cc1OCc1nc(-c2cccs2)no1	106	-81	156*	6.4*	4	172*	203*	145*	120*
SMILES	STAT3 activator	STAT1 blocker	APP 5'UTR act	NF-kB neuron act	STAT3 inh	STAT1 act	STAT1 activ conf	NFkB act STAT1ct	STAT3 act STAT1c
Cc1ccc(OCC(=O)Nc2ccccc2[N+](=O)[O-])c(Br)c1	112	-66	154*	5.7*	0	160*	202*	135*	109
O=C(O)CC/C(=N/NC(=O)c1cccs1)c1ccccc1	86	-64	92	2.3	20	157*	134*	112	102
COCC(C)NC(=O)CSc1nc2ccccc2n1CCc1ccccc1 (centres undefined)	99	-5	-5	1.2	6	104	/	/	/
Cc1cccc(/N=C/c2c(O)[nH]c3ccccc23)n1	111	-64	122	3.4*	-8	158*	171*	112	124*
O=C1NC(=S)S/C1=C/c1ccc(Oc2cnccn2)cc1	101	-4	-19	1.6	1	104	/	/	/
Oc1c(Cl)cc(Cl)cc1/C=C/c1ccc2cccc(O)c2n1	114	-2	4	1.3	-12	99	/	/	/
Cc1ccccc1OCc1nc(-c2ccc(Br)o2)no1	98	-12	17	1.6	12	111	/	/	/
CCOC(=O)C1(Cc2ccccc2)CCN(Cc2cc(OC)c3c(c2)OCO3)CC1	108	-1	23	0.89	-4	99	/	/	/
Cc1cccc(/C(N)=N/OC(=O)c2ccc(Cl)cc2Cl)c1	100	-69	139*	2.2	-3	161*	222*	126	114*
Cc1ccc(OCc2nc(-c3ccccc3)no2)c(C)c1	92	-70	120	5.2*	10	163*	185*	129	110
c1ccc(Nc2nc(-c3ccccn3)cs2)cc1	108	-63	205*	7.5*	-10	158*	226*	150*	126*
CCOC(=O)CSc1nc2cc3c(cc2cc1C#N)OCO3	114	-61	112	4.1*	-12	155*	223*	144*	115*
COc1ccc(NC(=O)CCN2CCOCC2)c(OC)c1	103	4	14	1.1	-1	94	/	/	/
O=C1C=CC(O)(c2cc(=O)c3c(O)cc(O)cc3o2)C=C1	91	-68	-41	0.83	8	162*	114	185*	131*
CC(C)CN(/C=N/c1sc2c(c1C#N)CCCCC2)CC(C)C	105	1	-4	1	-6	102	/	/	/
Cc1ccc(C(=O)Nc2nc3c(s2)CCCC3)o1	79	-37	166*	7.3*	26	155*	209*	115	93
O=C(O)c1ccc(-c2nc(-c3ccc(Cl)cc3)cs2)cc1	100	-86	241*	6.3*	5	181*	241*	135*	135*
